According to ChEMBL document CHEMBL5126600, “Discovery of the First-in-Class G9a/GLP Covalent Inhibitors” (J Med Chem, 2022):

Tests used:
[1] = target: Histone-lysine N-methyltransferase SETD2 (Homo sapiens) (UniProt Q9BYW2); assay: Inhibition of SETD2 (unknown origin) at 1 uM using 3H-SAM as a substrate relative to control
Method in brief: (§1)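 Contracted 3H-SAM methyl-transfer scintillation proximity assay against a panel of methyltransferases; compound tested at 1 μM in duplicate; inhibition expressed as percent of control enzyme activity.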

[2] = target: T1, Histone-lysine N-methyltransferase EHMT1 (Homo sapiens, UniProt Q9H9B1); assay: Binding affinity to human GLP (982 to 1266 residues) assessed as dissociation constant by isothermal titration calorimetry method
T1 sequence (Q9H9B1 whole entry): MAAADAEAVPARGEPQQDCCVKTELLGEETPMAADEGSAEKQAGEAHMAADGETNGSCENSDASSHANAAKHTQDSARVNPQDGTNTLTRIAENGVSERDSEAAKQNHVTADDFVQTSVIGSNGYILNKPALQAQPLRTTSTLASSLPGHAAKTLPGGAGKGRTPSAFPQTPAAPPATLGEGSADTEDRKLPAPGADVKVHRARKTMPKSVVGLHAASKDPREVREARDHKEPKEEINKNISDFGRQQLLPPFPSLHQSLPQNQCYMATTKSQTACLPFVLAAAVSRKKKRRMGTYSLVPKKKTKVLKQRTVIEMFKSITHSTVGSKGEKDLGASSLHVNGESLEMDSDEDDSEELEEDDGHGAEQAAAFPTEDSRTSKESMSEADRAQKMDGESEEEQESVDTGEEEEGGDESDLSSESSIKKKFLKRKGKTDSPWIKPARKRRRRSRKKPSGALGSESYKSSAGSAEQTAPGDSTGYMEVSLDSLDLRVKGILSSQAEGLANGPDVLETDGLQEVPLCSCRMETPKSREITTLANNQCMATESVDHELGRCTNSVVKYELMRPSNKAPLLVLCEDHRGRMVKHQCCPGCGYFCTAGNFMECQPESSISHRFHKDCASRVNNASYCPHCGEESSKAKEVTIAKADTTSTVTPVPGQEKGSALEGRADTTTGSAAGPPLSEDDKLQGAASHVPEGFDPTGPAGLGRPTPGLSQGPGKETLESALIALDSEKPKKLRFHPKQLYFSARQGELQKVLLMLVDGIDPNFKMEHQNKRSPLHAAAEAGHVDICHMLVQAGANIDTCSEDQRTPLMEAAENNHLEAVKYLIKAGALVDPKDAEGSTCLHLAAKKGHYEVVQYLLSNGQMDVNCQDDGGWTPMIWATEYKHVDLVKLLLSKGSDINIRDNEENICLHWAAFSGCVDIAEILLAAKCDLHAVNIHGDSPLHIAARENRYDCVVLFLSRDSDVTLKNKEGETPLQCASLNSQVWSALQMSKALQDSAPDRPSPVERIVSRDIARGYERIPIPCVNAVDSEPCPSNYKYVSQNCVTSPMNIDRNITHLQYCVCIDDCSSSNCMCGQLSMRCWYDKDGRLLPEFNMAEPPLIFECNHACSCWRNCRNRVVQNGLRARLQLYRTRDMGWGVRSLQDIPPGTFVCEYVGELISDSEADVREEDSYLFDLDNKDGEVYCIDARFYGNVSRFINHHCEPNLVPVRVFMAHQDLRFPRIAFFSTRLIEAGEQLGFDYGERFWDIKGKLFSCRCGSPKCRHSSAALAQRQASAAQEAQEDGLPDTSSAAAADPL
Method in brief: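 ITC at 25 °C in 50 mM Tris-HCl pH 7.5, 150 mM NaCl, 1% DMSO; 500 μM compound in syringe titrated into 50 μM G9a or GLP catalytic domain in cell (initial 0.4 μL injection then 13 injections), stirring 750 rpm; run time about 50 min; single binding site fit; mean ± SD of two independent measurements.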

[3] = target: Histone-lysine N-methyltransferase EZH2 (Homo sapiens) (UniProt Q15910); assay: Inhibition of N-terminal His-tagged EZH2 (2 to 746 residues) (unknown origin) expressed in baculovirus expression system at 1 uM using 3H-SAM as a substrate relative to control; method in brief: as §1
[4] = target: Protein arginine N-methyltransferase 1 (Homo sapiens) (UniProt Q99873); assay: Inhibition of N-terminal GST tagged PRMT1 (2 to 371 residues) (unknown origin) expressed in Escherichia coli at 1 uM using 3H-SAM as a substrate relative to control; method in brief: as §1
[5] = target: Histone-arginine methyltransferase CARM1 (Homo sapiens) (UniProt Q86X55); assay: Inhibition of N-terminal GST-tagged PRMT4 (2 to 608 residues)(unknown origin) expressed in Escherichia coli at 1 uM using 3H-SAM as a substrate relative to control; method in brief: as §1
[6] = target: PRMT5/MEP50 complex (Homo sapiens) (UniProt O14744+Q9BQA1); assay: Inhibition of recombinant human N-terminal Flag-tagged PRMT5 (2 to 637 residues)/N-terminal His-tagged MEP50 (2 to 342 residues) expressed in baculovirus expression system at 1 uM using 3H-SAM as a substrate relative to control; method in brief: as §1
[7] = target: Histone-lysine N-methyltransferase SUV39H1 (Homo sapiens) (UniProt O43463); assay: Inhibition of N-terminal fusion protein with C-terminal His-tagged SUV39H1 (44 to 412 residues) (unknown origin) expressed in Escherichia coli at 1 uM using 3H-SAM as a substrate relative to control; method in brief: as §1
[8] = target: Histone-lysine N-methyltransferase EHMT1 (Homo sapiens) (UniProt Q9H9B1); assay: Inhibition of human GLP (982 to 1266 residues) using H3 peptide as substrate in presence of SAM cofactor by scintillation counting method; details: time 5-45 min, TDE = time-dependent effect
Method in brief: (§2)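 Contracted scintillation proximity assay following 3H-methyl transfer from SAM (1 μM) to H3 peptide (0.05 μM) by G9a or GLP (5 nM each), with preincubation times of 5, 15 or 45 min; four replicates.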

[9] = test system: MDA-MB-231; assay: Down regulation of H3K9 dimethylation in human MDA-MB-231 cells at 0.2 to 5 uM by Western blot analysis; type: functional, cell-based; details: dose 0.2-5 µM, time lower […], time upper 72.0 hrs, TDE = time-dependent effect
[10] = target: Protein arginine N-methyltransferase 3 (Homo sapiens) (UniProt O60678); assay: Inhibition of N-terminal His-tagged PRMT3 (2 to 531 residues)(unknown origin) expressed in Escherichia coli at 1 uM using 3H-SAM as a substrate relative to control; method in brief: as §1
[11] = target: T1, Histone-lysine N-methyltransferase EHMT1; assay: Inhibition of human GLP (982 to 1266 residues) using H3 peptide as substrate measured upto 45 mins in presence of SAM cofactor; method in brief: as §2

Sequence of Protein arginine N-methyltransferase 3 (Homo sapiens) (O60678 2-531 limits assumed): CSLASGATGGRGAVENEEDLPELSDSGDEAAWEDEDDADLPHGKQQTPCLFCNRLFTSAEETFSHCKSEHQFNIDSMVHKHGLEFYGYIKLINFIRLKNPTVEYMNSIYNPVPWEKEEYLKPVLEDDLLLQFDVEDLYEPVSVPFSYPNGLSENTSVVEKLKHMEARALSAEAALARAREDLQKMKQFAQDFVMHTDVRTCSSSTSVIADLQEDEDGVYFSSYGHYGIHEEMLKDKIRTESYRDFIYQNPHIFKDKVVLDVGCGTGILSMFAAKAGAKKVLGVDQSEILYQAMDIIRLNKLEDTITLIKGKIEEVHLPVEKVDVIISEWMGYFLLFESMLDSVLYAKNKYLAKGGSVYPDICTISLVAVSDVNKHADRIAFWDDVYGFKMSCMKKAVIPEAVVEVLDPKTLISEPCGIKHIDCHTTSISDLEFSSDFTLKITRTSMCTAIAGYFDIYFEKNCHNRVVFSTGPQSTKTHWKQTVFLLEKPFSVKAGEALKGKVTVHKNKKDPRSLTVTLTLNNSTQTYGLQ
Sequence of Histone-lysine N-methyltransferase EZH2 (Homo sapiens) (Q15910 whole entry, looked up, the tested form may be a part): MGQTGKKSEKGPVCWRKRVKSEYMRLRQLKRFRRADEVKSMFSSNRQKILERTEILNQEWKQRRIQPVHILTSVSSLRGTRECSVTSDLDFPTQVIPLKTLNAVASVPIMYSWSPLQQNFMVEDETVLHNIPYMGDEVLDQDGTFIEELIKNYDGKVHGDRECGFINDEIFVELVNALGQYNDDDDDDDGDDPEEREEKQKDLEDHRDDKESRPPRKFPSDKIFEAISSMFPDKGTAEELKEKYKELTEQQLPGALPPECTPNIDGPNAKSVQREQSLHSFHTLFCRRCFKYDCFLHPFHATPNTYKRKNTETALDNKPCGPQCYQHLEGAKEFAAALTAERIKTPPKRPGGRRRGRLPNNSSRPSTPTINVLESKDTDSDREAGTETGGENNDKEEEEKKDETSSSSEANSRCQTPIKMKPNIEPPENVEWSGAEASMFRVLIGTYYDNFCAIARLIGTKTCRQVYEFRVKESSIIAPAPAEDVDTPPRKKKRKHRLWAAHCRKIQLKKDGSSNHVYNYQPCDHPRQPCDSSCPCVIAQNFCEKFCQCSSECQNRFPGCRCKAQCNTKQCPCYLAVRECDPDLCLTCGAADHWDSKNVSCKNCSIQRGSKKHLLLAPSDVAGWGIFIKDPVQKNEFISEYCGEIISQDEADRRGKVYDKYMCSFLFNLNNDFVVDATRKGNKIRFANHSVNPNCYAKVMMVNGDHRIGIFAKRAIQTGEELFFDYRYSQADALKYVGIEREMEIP
Sequence of Histone-arginine methyltransferase CARM1 (Homo sapiens) (Q86X55 whole entry, the tested form may be a part): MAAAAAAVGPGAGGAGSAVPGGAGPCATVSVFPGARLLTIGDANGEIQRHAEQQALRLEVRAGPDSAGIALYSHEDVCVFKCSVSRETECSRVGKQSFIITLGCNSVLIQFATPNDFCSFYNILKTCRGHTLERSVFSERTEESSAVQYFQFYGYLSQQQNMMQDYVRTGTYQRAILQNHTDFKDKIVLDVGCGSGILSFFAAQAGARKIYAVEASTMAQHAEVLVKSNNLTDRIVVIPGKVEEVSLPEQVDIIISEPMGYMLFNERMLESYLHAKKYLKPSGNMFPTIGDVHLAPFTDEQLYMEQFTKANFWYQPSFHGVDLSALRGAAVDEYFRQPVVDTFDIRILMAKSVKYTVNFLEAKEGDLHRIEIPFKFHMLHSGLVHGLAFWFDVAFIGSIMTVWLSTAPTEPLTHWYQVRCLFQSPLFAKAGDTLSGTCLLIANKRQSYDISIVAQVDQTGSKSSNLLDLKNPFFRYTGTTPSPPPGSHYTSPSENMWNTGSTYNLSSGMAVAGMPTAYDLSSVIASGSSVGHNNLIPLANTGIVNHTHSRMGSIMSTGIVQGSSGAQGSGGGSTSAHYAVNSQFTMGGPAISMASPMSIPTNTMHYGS
Sequence of Histone-lysine N-methyltransferase SETD2 (Homo sapiens) (Q9BYW2 whole entry): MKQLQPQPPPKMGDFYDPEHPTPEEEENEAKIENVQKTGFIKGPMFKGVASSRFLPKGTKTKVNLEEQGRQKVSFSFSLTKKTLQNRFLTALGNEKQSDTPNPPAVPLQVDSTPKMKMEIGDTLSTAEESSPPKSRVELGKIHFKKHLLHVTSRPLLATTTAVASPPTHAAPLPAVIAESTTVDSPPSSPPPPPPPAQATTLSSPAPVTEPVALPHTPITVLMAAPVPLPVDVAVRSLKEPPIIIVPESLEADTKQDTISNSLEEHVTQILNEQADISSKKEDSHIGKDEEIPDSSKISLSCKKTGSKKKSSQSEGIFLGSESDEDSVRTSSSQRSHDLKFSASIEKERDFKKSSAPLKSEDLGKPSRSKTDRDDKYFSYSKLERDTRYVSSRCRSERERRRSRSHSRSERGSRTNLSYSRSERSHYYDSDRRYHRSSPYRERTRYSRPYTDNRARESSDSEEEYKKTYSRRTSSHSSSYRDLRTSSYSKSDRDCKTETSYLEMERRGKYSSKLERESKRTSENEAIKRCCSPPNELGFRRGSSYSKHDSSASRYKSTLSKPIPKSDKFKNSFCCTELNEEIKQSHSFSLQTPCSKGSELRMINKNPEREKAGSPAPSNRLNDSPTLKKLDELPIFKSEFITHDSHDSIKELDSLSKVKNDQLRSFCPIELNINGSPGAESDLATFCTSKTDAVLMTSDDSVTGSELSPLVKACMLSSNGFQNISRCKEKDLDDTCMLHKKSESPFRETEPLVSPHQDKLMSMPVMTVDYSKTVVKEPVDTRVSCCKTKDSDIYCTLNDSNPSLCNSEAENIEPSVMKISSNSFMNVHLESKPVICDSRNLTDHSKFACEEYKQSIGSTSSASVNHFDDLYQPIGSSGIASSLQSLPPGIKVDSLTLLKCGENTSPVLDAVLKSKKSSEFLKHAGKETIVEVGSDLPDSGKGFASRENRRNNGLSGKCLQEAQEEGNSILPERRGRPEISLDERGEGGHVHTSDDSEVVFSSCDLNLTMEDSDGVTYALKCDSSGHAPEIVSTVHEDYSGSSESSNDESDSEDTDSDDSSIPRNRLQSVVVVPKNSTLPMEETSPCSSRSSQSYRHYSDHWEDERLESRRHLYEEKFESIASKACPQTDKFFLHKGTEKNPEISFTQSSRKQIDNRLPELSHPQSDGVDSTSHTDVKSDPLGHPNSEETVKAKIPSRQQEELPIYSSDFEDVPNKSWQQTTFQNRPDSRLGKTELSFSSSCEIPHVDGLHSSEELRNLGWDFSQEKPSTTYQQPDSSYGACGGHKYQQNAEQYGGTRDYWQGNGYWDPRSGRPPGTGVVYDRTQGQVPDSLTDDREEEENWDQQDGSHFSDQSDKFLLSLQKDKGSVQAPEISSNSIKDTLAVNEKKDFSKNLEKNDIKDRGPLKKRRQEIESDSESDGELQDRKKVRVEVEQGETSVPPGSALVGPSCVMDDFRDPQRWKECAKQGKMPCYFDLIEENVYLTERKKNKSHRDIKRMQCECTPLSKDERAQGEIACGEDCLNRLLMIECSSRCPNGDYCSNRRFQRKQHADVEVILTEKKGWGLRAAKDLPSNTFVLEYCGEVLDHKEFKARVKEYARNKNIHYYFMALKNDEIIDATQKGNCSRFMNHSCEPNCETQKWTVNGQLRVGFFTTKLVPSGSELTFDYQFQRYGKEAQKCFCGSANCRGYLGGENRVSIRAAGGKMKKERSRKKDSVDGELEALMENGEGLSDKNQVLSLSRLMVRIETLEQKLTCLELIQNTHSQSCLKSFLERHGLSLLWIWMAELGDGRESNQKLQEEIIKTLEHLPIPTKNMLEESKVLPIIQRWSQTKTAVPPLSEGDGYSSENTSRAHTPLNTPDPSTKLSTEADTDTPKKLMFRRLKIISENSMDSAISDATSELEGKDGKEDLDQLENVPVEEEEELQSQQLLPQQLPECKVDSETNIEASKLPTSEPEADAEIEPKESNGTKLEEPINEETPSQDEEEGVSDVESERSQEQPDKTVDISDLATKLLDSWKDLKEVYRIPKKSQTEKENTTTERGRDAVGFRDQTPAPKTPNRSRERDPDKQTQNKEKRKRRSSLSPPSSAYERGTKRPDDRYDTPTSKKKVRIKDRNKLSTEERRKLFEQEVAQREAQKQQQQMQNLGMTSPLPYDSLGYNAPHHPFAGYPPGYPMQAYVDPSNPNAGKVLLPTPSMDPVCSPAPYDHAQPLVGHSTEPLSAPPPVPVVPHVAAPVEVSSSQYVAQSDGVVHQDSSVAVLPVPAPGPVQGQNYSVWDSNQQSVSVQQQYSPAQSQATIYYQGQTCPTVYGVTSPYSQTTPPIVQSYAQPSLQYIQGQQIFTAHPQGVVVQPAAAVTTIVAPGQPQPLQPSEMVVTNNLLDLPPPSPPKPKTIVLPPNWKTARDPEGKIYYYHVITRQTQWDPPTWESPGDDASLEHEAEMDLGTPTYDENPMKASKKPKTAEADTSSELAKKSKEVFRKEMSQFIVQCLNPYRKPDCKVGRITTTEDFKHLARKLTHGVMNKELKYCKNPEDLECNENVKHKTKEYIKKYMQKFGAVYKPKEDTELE
Sequence of Histone-lysine N-methyltransferase SUV39H1 (Homo sapiens) (O43463 whole entry, the tested form may be a part): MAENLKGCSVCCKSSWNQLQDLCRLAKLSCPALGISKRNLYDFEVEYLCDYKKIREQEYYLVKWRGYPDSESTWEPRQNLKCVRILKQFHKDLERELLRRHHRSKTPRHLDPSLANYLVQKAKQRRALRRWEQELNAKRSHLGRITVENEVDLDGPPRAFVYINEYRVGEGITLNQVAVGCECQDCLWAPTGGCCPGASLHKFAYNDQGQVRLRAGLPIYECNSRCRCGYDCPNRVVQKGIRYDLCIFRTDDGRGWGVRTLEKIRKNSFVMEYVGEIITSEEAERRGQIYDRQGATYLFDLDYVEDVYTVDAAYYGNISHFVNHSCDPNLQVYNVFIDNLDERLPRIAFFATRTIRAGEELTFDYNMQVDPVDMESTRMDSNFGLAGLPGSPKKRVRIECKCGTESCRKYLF

inhibition [1]: < 50%
Kd [2]: 46 nM
inhibition [3]: < 50%
inhibition [4]: < 50%
inhibition [5]: < 50%
inhibition [6]: < 50%
inhibition [7]: < 50%
inhibition [8]: Tde
inhibition [10]: < 50%
IC50 [11]: 140 nM
SMILES: C=CC(=O)Nc1cc(NC2CCN(C(C)C)CC2)c2cc(OC)c(OCCCN3CCCC3)cc2n1
Activity [9]: Tde
